# Test results from ChEMBL document CHEMBL1153568, “Synthesis and anticonvulsant activity of N-(2-hydroxyethyl) cinnamamide derivatives” (Eur J Med Chem, 2009).
# Calls of active or inactive are those of the source.
# What was measured:
# Mus musculus [1] = assay: Anticonvulsant activity against thiosemicarbazide-induced seizures in Kunming mouse assessed as tonic seizures of at 50 mg/kg, ip after 2.5 hrs; type: functional; conditions: route intraperitoneal
# Mus musculus [2] = assay: Anticonvulsant activity in ip dosed Kunming mouse assessed as protection against maximal electroshock-induced seizures; type: functional
# Method in brief: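 Phase II quantification: mice (ten per dose) dosed i.p. with compound suspended in 1:19 DMSO/saline, 0.5% methylcellulose; MES given 30 min later, protection being abolition of hind leg tonic extension. ED50, dose protecting 50% of animals, reported with 95% confidence limits.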
# Mus musculus [3] = assay: Anticonvulsant activity against subcutaneous pentylenetetrazole-induced seizures in Kunming mouse assessed as tonic seizures of at 50 mg/kg, ip after 0.5 hrs; type: functional
# Method in brief: (§1)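 Test agent given i.p. (suspension in 1:19 DMSO/saline, 0.5% methylcellulose); 30 min later PTZ 85 mg/kg in saline given sc. Animals kept in individual cages, watched 30 min; clonic seizures, tonic seizures and deaths counted, expressed as percent.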
# Mus musculus [4] = assay: Toxicity in Kunming mouse assessed as subcutaneous pentylenetetrazole-induced lethality at 50 mg/kg, ip after 0.5 hrs; type: organism-based; design: dose 50 mg/kg; conditions: in vivo, sc
# Method in brief: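 Test article at 50 mg/kg i.p. in 1:19 (vol/vol) DMSO/saline with 0.5% methylcellulose. After 30 min, pentylenetetrazole at 85 mg/kg in saline was given sc. Animals were caged individually and watched for 30 min, with clonic and tonic seizures and deaths counted.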
# Mus musculus [5] = assay: Anticonvulsant activity against isoniazid-induced seizures in Kunming mouse assessed as tonic seizures of at 50 mg/kg, ip after 0.5 hrs; type: functional; conditions: route intraperitoneal
# Method in brief: (§2)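 Compounds suspended in 1:19 DMSO/saline containing 0.5% methylcellulose and given i.p.; after 30 min mice received isoniazid 250 mg/kg i.p., a dose convulsing 100% of animals. Each mouse housed singly and observed 1 h; percent of animals with clonic and tonic seizures, and lethality, recorded.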
# Mus musculus [6] = assay: Anticonvulsant activity against 3-mercaptopropionic acid-induced seizures in Kunming mouse assessed as tonic seizures of at 50 mg/kg, ip after 0.5 hrs; type: functional; conditions: route intraperitoneal
# Method in brief: (§3)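 Mice given test agent i.p. as suspension in 1:19 DMSO/saline with 0.5% methylcellulose; 30 min later 60 mg/kg 3-mercaptopropionic acid in saline injected sc. Latency and duration of convulsions, latency and percentage lethality recorded over 1 h after convulsant; clonic and tonic seizure incidence reported as percent of animals.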
# Mus musculus [7] = assay: Anticonvulsant activity against subcutaneous pentylenetetrazole-induced seizures in Kunming mouse assessed as clonic seizures of at 50 mg/kg, ip after 0.5 hrs; type: functional; method in brief: as §1
# Mus musculus [8] = assay: Toxicity in Kunming mouse assessed as thiosemicarbazide-induced lethality at 50 mg/kg, ip after 2.5 hrs; type: organism-based; design: dose 50 mg/kg, route intraperitoneal; conditions: in vivo
# Mus musculus [9] = assay: Anticonvulsant activity against 3-mercaptopropionic acid-induced seizures in Kunming mouse assessed as clonic seizures of at 50 mg/kg, ip after 0.5 hrs; type: functional; conditions: route intraperitoneal; method in brief: as §3
# Mus musculus [10] = assay: Toxicity in Kunming mouse assessed as isoniazid-induced lethality at 50 mg/kg, ip after 0.5 hrs; type: organism-based; design: dose 50 mg/kg, route intraperitoneal; conditions: in vivo
# Method in brief: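 Mice were dosed i.p. at 50 mg/kg with a suspension in 1:19 (vol/vol) DMSO/saline containing 0.5% methylcellulose. Isoniazid (250 mg/kg, i.p.) was given 30 min later. Mice were then housed singly and observed for 1 h, scoring clonic seizures, tonic seizures and deaths.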
# Mus musculus [11] = assay: Anticonvulsant activity against thiosemicarbazide-induced seizures in Kunming mouse assessed as clonic seizures of at 50 mg/kg, ip after 2.5 hrs; type: functional; conditions: route intraperitoneal
# Mus musculus [12] = assay: Anticonvulsant activity against isoniazid-induced seizures in Kunming mouse assessed as clonic seizures of at 50 mg/kg, ip after 0.5 hrs; type: functional; conditions: route intraperitoneal; method in brief: as §2
# Mus musculus [13] = assay: Anticonvulsant activity in Kunming mouse assessed as protection against maximal electroshock-induced seizures at 300 mg/kg, ip after 4 hrs; type: functional, organism-based; design: dose 300 mg/kg
# Method in brief: (§4)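 Maximal electroshock test in mice, five per group, dosed i.p. with suspension in 1:19 DMSO/saline plus 0.5% methylcellulose; seizures evoked at 0.5 h or 4 h after dosing. Protection defined as abolition of hind leg tonic maximal extension; scored as number protected/number tested.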
# [14] = Neurotoxicity in ip dosed Kunming mouse by rotarod test; type: toxicity, organism-based; conditions: in vivo
# Mus musculus [15] = assay: Anticonvulsant activity in Kunming mouse assessed as protection against maximal electroshock-induced seizures at 30 mg/kg, ip after 4 hrs; type: functional, organism-based; design: dose 30 mg/kg; method in brief: as §4
# Mus musculus [16] = assay: Toxicity in Kunming mouse assessed as 3-mercaptopropionic acid-induced lethality at 50 mg/kg, ip after 0.5 hrs; type: organism-based; design: dose 50 mg/kg, route intraperitoneal; conditions: in vivo
# Method in brief: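 Compound given i.p. at 50 mg/kg as a suspension in 1:19 (vol/vol) DMSO/saline (0.9% NaCl) with 0.5% methylcellulose. At 30 min, 3-mercaptopropionic acid at 60 mg/kg in saline was injected sc. Convulsion latency and duration, and the latency and percentage of lethality, were recorded over the following 1 h.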
# Mus musculus [17] = assay: Protective index, ratio of TD50 for neurotoxicity to ED50 for anticonvulsant activity in ip dosed Kunming mouse; type: functional
# Mus musculus [18] = assay: Anticonvulsant activity in Kunming mouse assessed as protection against maximal electroshock-induced seizures at 30 mg/kg, ip after 30 mins; type: functional, organism-based; design: dose 30 mg/kg; method in brief: as §4
# Mus musculus [19] = assay: Anticonvulsant activity in Kunming mouse assessed as protection against maximal electroshock-induced seizures at 100 mg/kg, ip after 30 mins; type: functional, organism-based; design: dose 100 mg/kg; method in brief: as §4
# Mus musculus [20] = assay: Anticonvulsant activity in Kunming mouse assessed as protection against maximal electroshock-induced seizures at 100 mg/kg, ip after 4 hrs; type: functional, organism-based; design: dose 100 mg/kg; method in brief: as §4
structure (smiles),measurement,setting,value
NC(=O)N1c2ccccc2C=Cc2ccccc21 [CARBAMAZEPINE],Activity,Mus musculus [1],0%
same,ED50,Mus musculus [2],8.8 mg/kg
same,Activity,Mus musculus [3],0%
same,Activity,Mus musculus [4],10%
same,Activity,Mus musculus [5],0%
same,Activity,Mus musculus [6],0%
same,Activity,Mus musculus [7],100%
same,Activity,Mus musculus [8],20%
same,Activity,Mus musculus [9],100%
same,Activity,Mus musculus [10],0%
same,Activity,Mus musculus [11],100%
same,Activity,Mus musculus [12],50%
O=C(CCc1ccccc1)NCCO,Activity,Mus musculus [13],inactive
O=C(/C=C/c1cccc(F)c1)NCCO,Activity,Mus musculus [1],50%
same,TD50,[14],211 mg/kg
same,ED50,Mus musculus [2],17 mg/kg
same,Activity,Mus musculus [3],40%
same,Activity,Mus musculus [15],inactive
same,Activity,Mus musculus [16],50%
same,Ratio TD50/ED50,Mus musculus [17],12.4
same,Activity,Mus musculus [4],20%
same,Activity,Mus musculus [6],30%
same,Activity,Mus musculus [18],Active
same,Activity,Mus musculus [7],100%
same,Activity,Mus musculus [8],40%
same,Activity,Mus musculus [9],100%
same,Activity,Mus musculus [11],100%
O=C(/C=C/c1ccc(F)cc1)NCCO,TD50,[14],98.3 mg/kg
same,ED50,Mus musculus [2],45.6 mg/kg
same,Ratio TD50/ED50,Mus musculus [17],2.2
same,Activity,Mus musculus [19],Active
same,Activity,Mus musculus [20],inactive
O=C(/C=C/c1ccc2c(c1)OCO2)NCCO,TD50,[14],105 mg/kg
same,ED50,Mus musculus [2],32.4 mg/kg
same,Activity,Mus musculus [15],inactive
same,Ratio TD50/ED50,Mus musculus [17],3.3
O=C(/C=C/c1ccc(Cl)cc1)NCCO,TD50,[14],98.4 mg/kg
same,ED50,Mus musculus [2],73.4 mg/kg
same,Ratio TD50/ED50,Mus musculus [17],1.3
same,Activity,Mus musculus [20],inactive
O=C(/C=C/c1ccccc1F)NCCO,TD50,[14],219 mg/kg
same,ED50,Mus musculus [2],35.3 mg/kg
same,Activity,Mus musculus [15],inactive
same,Ratio TD50/ED50,Mus musculus [17],6.2
O=C(/C=C/c1ccc(Cl)cc1Cl)NCCO,Activity,Mus musculus [13],inactive
O=C(/C=C/c1ccccc1Cl)NCCO,TD50,[14],152 mg/kg
same,ED50,Mus musculus [2],59 mg/kg
same,Ratio TD50/ED50,Mus musculus [17],2.6
same,Activity,Mus musculus [19],Active
same,Activity,Mus musculus [20],inactive
Cc1ccc(/C=C/C(=O)NCCO)cc1,Activity,Mus musculus [20],inactive
O=C(/C=C/c1cccc(Cl)c1)NCCO,TD50,[14],127 mg/kg
same,ED50,Mus musculus [2],25 mg/kg
same,Activity,Mus musculus [15],inactive
same,Ratio TD50/ED50,Mus musculus [17],5.1
same,Activity,Mus musculus [10],20%
O=C(/C=C/c1ccc(Br)cc1)NCCO,TD50,[14],98.3 mg/kg
same,ED50,Mus musculus [2],76 mg/kg
same,Ratio TD50/ED50,Mus musculus [17],1.3
same,Activity,Mus musculus [20],inactive
O=C(NCCO)c1ccccc1,Activity,Mus musculus [13],inactive
O=C(Cc1ccccc1)NCCO,Activity,Mus musculus [13],inactive
CN(C)c1ccc(/C=C/C(=O)NCCO)cc1,TD50,[14],304 mg/kg
same,ED50,Mus musculus [2],66.1 mg/kg
same,Ratio TD50/ED50,Mus musculus [17],4.6
same,Activity,Mus musculus [20],inactive
O=C(/C=C/c1ccccc1)NCCO [IDROCILAMIDE],Activity,Mus musculus [1],40%
same,TD50,[14],155 mg/kg
same,ED50,Mus musculus [2],17.7 mg/kg
same,Activity,Mus musculus [3],20%
same,Activity,Mus musculus [15],inactive
same,Activity,Mus musculus [16],10%
same,Ratio TD50/ED50,Mus musculus [17],8.8
same,Activity,Mus musculus [4],10%
same,Activity,Mus musculus [5],70%
same,Activity,Mus musculus [6],10%
same,Activity,Mus musculus [7],100%
same,Activity,Mus musculus [8],30%
same,Activity,Mus musculus [9],100%
same,Activity,Mus musculus [10],20%
same,Activity,Mus musculus [11],100%
same,Activity,Mus musculus [12],100%
O=C(/C=C/c1ccccc1Br)NCCO,TD50,[14],228 mg/kg
same,ED50,Mus musculus [2],68.2 mg/kg
same,Ratio TD50/ED50,Mus musculus [17],3.3
same,Activity,Mus musculus [20],inactive
COc1ccc(/C=C/C(=O)NCCO)cc1,Activity,Mus musculus [20],inactive
